The sample as a whole holds a higher share of hits than the screen did.
UPR XBP1 act – activators of adaptive arm of unfolded protein response (XBP1); CHO-XBP1 luciferase reporter, IRE1-XBP1 UPR activation, luminescence; percent of tunicamycin response, DMSO as zero; activation, % at 20 µM; 330,000 tested, 0.33% active; AID 463104;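 active means versus positive control, 20 µM dose yields 30% or more activation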;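 further: 100% = tunicamycin at 10 µg/mL and 0% = DMSO only wells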
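Material: CHO-XBP1 cells stably carrying IRE1-XBP1-driven luciferase reporter | Medium: F12 with 10% serum | Compound dosing: 20 µM single concentration, DMSO 1% | Incubation: Overnight seeding at 37 °C, 6 h compound treatment at 37 °C | Detection: Steady-Glo luminescence read | Read-out basis: % activation of reporter signal versus tunicamycin and DMSO controls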
CHOP inhibitor – inhibitors of CHOP induction in ER stress response | AID 2732 | inhibition, % at 10 µM | CHO-K1 CHOP-promoter luciferase, tunicamycin-induced, 15-18 h | 220,000 tested, 3.8% active;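 active means compounds that reduced the stress-induced luciferase reporter signal by more than about 70% of percent inhibition, limit read from the data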;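 further: 0% = tunicamycin plus vehicle and 100% = wells without tunicamycin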
Dynein transport – dynein cargo transport inhibition | AID 1381 | 220,000 tested, 0.47% active | z-score, hits read low | 3617.4 mouse cells, GR-EGFP nuclear translocation imaging; test concentration mostly 20 µM; stimulated with dexamethasone, 1 µM; active compounds read low;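 active means plate z-score of nuclear minus cytoplasmic receptor signal below a set negative limit, without overly bright fluorescence or cell loss, cut at about -3.5 in these data, passing the limit was not always enough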;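 further: z-score of nuclear minus cytoplasmic ring GR-EGFP intensity difference per well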
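Buffer or medium: tetracycline-free induction medium containing charcoal-stripped FBS / Reagent: dexamethasone agonist, 1.0 µM final, for 30 min / Technique: automated 10x imaging of fixed Hoechst-stained cells / Times: induction 48 h, compound 1 h, agonist 30 min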
L major viab – reduces viability of Leishmania major promastigotes | resazurin fluorescence viability | inhibition, % at 10 µM | 200,000 tested, 9% active; in the data active means inhibition above about 50%;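 further: promastigotes grown with compound for 44 hours at 28 °C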
T cruzi repl – T. cruzi replication inhibition. T. cruzi beta-gal in NIH3T3, luminescence, 90 h. inhibition, % (test concentration not listed). 300,000 tested, 1.4% active. AID 1885;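 active means mean inhibition across valid replicates above about 55%, limit read from the data; inconclusive means mean below that limit but half or more replicates reach it; inactive means mean below it, under half of replicates reach it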;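 further: signal also drops with host cell toxicity which is not excluded here; 0% = plate median of DMSO wells and 100% = zero luminescence signal; higher percent means less beta-gal luminescence so fewer parasites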
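assay system = mouse NIH/3T3 fibroblasts infected with β-gal-expressing T. cruzi Tulahuen C4 | input = 5,000 NIH/3T3 host cells per well | buffer or medium = DMEM plus 2% FBS | timing = 3 h host attachment, then at least 90 h co-culture | measured by = GalScreen luminescence, 60 min | evaluation = luminescence reflecting intracellular parasite burden, expressed as percent inhibition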
UPR CHOP act – apoptotic UPR (CHOP) activation | 330,000 tested, 0.34% active | CHO-CHOP luciferase reporter, luminescence; percent of tunicamycin response over DMSO baseline | activation, % at 10 µM | AID 449763;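 active means at 10 µM dose, activation of 40% or more, normalized to positive control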;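 further: 100% = tunicamycin at 10 µg/mL and 0% = DMSO alone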
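Material: CHO-CHOP cells, stable luciferase reporter of PERK-eIF2a-CHOP signalling; quantity: 500 reporter cells seeded per well; buffer or medium: F12 medium containing 10% fetal bovine serum; compound: one dose, 10 µM in 0.5% DMSO; incubation: 6 h compound treatment, 37 °C; measured by: Steady-Glo luciferase luminescence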
Dynein inh conf – dynein cargo transport inhibition, confirmation; shares compounds with Dynein transport; 3617.4 GR-EGFP nuclear translocation imaging, dexamethasone-induced; calls only at 20 µM; 1,000 tested, 69% active;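 active means inhibition of receptor movement into the nucleus at or above a set limit in both runs, with normal cell brightness and cell count; inconclusive means limit reached in only one run, brightness and count normal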;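 further: dexamethasone at 1 µM final in well for 30 min; nuclear minus cytoplasmic GR-EGFP mean intensity difference in channel 2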
CHOP inh conf – confirmation of CHOP induction inhibitors. shares compounds with CHOP inhibitor. CHO-CHOP promoter luciferase reporter, tunicamycin-induced, luminescence. inhibition, % at 10 µM. 2,100 tested, 45% active. AID 504437;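 active means mean of three repeat readings of reporter signal inhibition above a set limit, cut at about 70% in these data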;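 further: 0% = tunicamycin plus vehicle and 100% = wells lacking tunicamycin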
UPR CHOP confirm – apoptotic UPR (CHOP) activation, confirmed. shares compounds with UPR CHOP act. CHO-CHOP cells, CHOP-luciferase reporter luminescence; percent of tunicamycin response, DMSO as zero. activation, % at 10 µM. 1,000 tested, 64% active. AID 463112; in the data active means activation above about 33%;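 further: 0% = DMSO wells and 100% = tunicamycin 10 µg/mL wells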
* hit, by the source's call.

Screening Cc1cc(-n2c(C)cc(C(=O)CCl)c2C)no1 returned UPR XBP1 act 0.5, CHOP inhibitor -291.3, Dynein transport -7.33*, L major viab 100.6*, T cruzi repl 79.2*, UPR CHOP act 171.2*, Dynein inh conf active and UPR CHOP confirm 262.6*.
Screening O=C(NC1CCCC1)C(c1ccc(F)cc1)N(Cc1ccc(F)cc1)C(=O)CCl (stereo unspecified) returned UPR XBP1 act -1.2, CHOP inhibitor 91.9*, Dynein transport -4.44*, L major viab 100.0*, T cruzi repl -12.7, UPR CHOP act 47.7*, Dynein inh conf active and UPR CHOP confirm 92.9*.
For CCOC(=O)C(=Cc1ccc(-n2cncn2)cc1)C(=O)OCC the results were UPR XBP1 act -3.5, CHOP inhibitor 10.5, Dynein transport -6.77*, L major viab 77.5*, T cruzi repl -4.9, UPR CHOP act 118.8*, Dynein inh conf active and UPR CHOP confirm 92.8*.
For Cc1cc(C(=O)CCl)c(C)n1CCc1ccc(Cl)cc1 the results were UPR XBP1 act 1.6, CHOP inhibitor -3.6, Dynein transport -6.29*, L major viab 100.5*, T cruzi repl 61.6*, UPR CHOP act 234.4*, Dynein inh conf active and UPR CHOP confirm 206.8*.
`Cc1ccc2c(c1)CCCN2C(=O)CCc1nc2ccccc2c(=O)[nH]1` gave UPR XBP1 act 1.3 and UPR CHOP act 0.8.
Screening Cc1nn(-c2ccccc2)c(Cl)c1C(=O)NCC(=O)O returned UPR XBP1 act -1.0, CHOP inhibitor 6.3, Dynein transport -0.482, L major viab -5.7, T cruzi repl -20.7 and UPR CHOP act -0.9.
COc1cccc(CSc2nc3ccncc3[nH]2)c1 was read as UPR XBP1 act -3.2, CHOP inhibitor 0.2, Dynein transport 0.815, T cruzi repl -14.9 and UPR CHOP act -0.1.
Screening COc1ccccc1-c1cc(C(F)(F)F)nc(S(C)(=O)=O)n1 returned UPR XBP1 act -4.5, CHOP inhibitor 112.4*, Dynein transport -4.58*, L major viab 26.6, T cruzi repl -60.4, UPR CHOP act 135.5*, Dynein inh conf active, CHOP inh conf -335.7 and UPR CHOP confirm 266.5*.
CC1CCN(Cc2cc(=O)oc3ccc4ccccc4c23)CC1 was read as UPR XBP1 act 1.7, CHOP inhibitor -1.5, Dynein transport 1.07, T cruzi repl 8.0 and UPR CHOP act 4.1.
Screening CCCn1c(CC)nc([N+](=O)[O-])c1S(=O)(=O)c1ccccc1 returned UPR XBP1 act -6.5, CHOP inhibitor 34.3, Dynein transport -5.09*, L major viab 99.7*, T cruzi repl -3.1, UPR CHOP act 103.6*, Dynein inh conf active and UPR CHOP confirm 70.5*.
For O=C(Cn1ncc(N2CCCC2)c(Cl)c1=O)c1ccc(Cl)cc1 the results were UPR XBP1 act 6.0, CHOP inhibitor 2.2, Dynein transport -0.693, L major viab -2.1, T cruzi repl -0.2 and UPR CHOP act 6.0.
`O=C(NC1CCCCC1)NC1CC2CCCC(C1)N2C1CCCC1` (stereo unspecified) gave UPR XBP1 act 1.6, CHOP inhibitor -1.0, Dynein transport 0.657, L major viab -6.8, T cruzi repl 2.2 and UPR CHOP act 0.9.
For COc1ccc(CCn2c(C)cc(C(=O)CCl)c2C)cc1OC the results were UPR XBP1 act -0.4, CHOP inhibitor -145.6, Dynein transport -3.71*, L major viab 88.6*, T cruzi repl 47.0, UPR CHOP act 78.6*, Dynein inh conf active and UPR CHOP confirm 122.1*.
For COc1ccccc1-c1cc(C(F)(F)F)nc(S(=O)(=O)CCCC(=O)N2CCCCC2C)n1 (stereo unspecified) the results were UPR XBP1 act 5.6, Dynein transport -5.83*, L major viab 43.6, T cruzi repl -42.6, UPR CHOP act 278.8*, Dynein inh conf inconclusive and UPR CHOP confirm 191.6*.
For O=[N+]([O-])c1cc(C(F)(F)F)cc([N+](=O)[O-])c1NCCNC(=S)Nc1cccc(F)c1 the results were UPR XBP1 act -4.2, CHOP inhibitor 12.2, Dynein transport 0.0702, T cruzi repl 21.3 and UPR CHOP act -1.1.
CC1=NN(c2cccc(C(=O)O)c2)C(=O)/C1=C\C=C/c1ccccc1 was read as UPR XBP1 act -3.3, CHOP inhibitor 93.4*, Dynein transport -5.57*, L major viab 100.0*, T cruzi repl -29.4, UPR CHOP act 94.9*, Dynein inh conf active and UPR CHOP confirm 129.6*.
CC(C)N1C/C(=C/c2ccsc2)C(=O)/C(=C/c2ccsc2)C1 was read as UPR XBP1 act 0.7, CHOP inhibitor 65.5, Dynein transport -3.84*, L major viab 100.5*, T cruzi repl 23.0, UPR CHOP act 95.1*, Dynein inh conf active and UPR CHOP confirm 91.2*.
Screening CC(C)CC(=O)N1CCN(c2ccc(NC(=O)c3ccco3)cc2)CC1 returned UPR XBP1 act -7.6, T cruzi repl 5.5 and UPR CHOP act 0.9.
Screening CCOC(=O)[C@H]1[C@H]2COc3ccc(Cl)cc3[C@@H]2N2C(=O)c3cc(F)ccc3NC(=O)[C@@]12C returned UPR XBP1 act -2.2 and UPR CHOP act 1.8.
`Cc1ccc(-c2nc(NC(=O)c3nn(C)cc3[N+](=O)[O-])sc2C)cc1` gave UPR XBP1 act 7.6, CHOP inhibitor -22.2, Dynein transport -3.84*, L major viab 1.0, T cruzi repl 26.0, UPR CHOP act 99.6*, Dynein inh conf active and UPR CHOP confirm 59.0*.
For O=C(Nc1c(C(=O)N2CCN(c3ccccn3)CC2)oc2ccccc12)c1cccc([N+](=O)[O-])c1 the results were UPR XBP1 act -4.6, T cruzi repl 14.5 and UPR CHOP act 1.9.
For O=C(Nc1ccc(Cl)cc1)/C(=C/c1cccc(O)c1)c1nc2ccccc2s1 the results were UPR XBP1 act 12.8, CHOP inhibitor 106.7*, Dynein transport -6*, L major viab 100.4*, T cruzi repl 30.1, UPR CHOP act 114.1*, Dynein inh conf active and UPR CHOP confirm 62.2*.
Screening CCCc1cc(-n2ccnc2)n2c(nc3ccccc32)c1C#N returned UPR XBP1 act -3.9, CHOP inhibitor -51.0, Dynein transport -8.12, L major viab 3.7, T cruzi repl -30.8, UPR CHOP act 1.2 and Dynein inh conf inactive.
